Assay outcomes from PubChem.
JNK3 blocker – JNK3 (human) kinase inhibition | purified JNK3 kinase activity, HTS | AID 746 | P53779 | 60,000 tested, 0.61% active | inhibition, % at 8 µM; in the data active = inhibition above about 17%
RORA act – activators of human nuclear receptor RORA; CHO-K1 Gal4-RORA LBD luciferase reporter, luminescence; percent increase over mock-subtracted basal signal; activation, % at 10 µM; 65,000 tested, 1.5% active; AID 560;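 active = activation above the mean of all tested compounds plus 3 SD, cut at about 49% in these data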
PKA kinase inh – inhibitors of human protein kinase A; P17612; PKA Kemptide phosphorylation, Kinase-Glo ATP luminescence; inhibition, % at 6 µM; 65,000 tested, 0.1% active;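 active = inhibition above the screen-wide mean inhibition plus 3 SD, cut at about 21% in these data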
MMP13 inh – blocks human MMP13 activity | P45452 | inhibition, % at 4 µM | 65,000 tested, 0.07% active | AID 570 | MMP-13 fTHP FRET cleavage, Mca fluorescence;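 active = inhibition above the mean of compound-free control plate wells plus 3 SD, cut at about 14% in these data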
SF-1 act – activates the human nuclear receptor SF-1. Q13285. CHO-K1 Gal4-SF-1 LBD luciferase reporter; % increase over DMSO SF-1-specific signal. activation, % at 10 µM. 65,000 tested, 1.9% active. AID 522;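 active = activation above the mean activation of all tested compounds plus 3 SD, cut at about 50% in these data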
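Assay system: CHO-K1 cells co-transfected with Gal4 DBD–human SF-1 LBD, 5xGal4 luciferase reporter / Input: 4,000 cells per well / Incubation: 20 h compound exposure at 37 °C after 1 h cell settling / Detection: SteadyLite luciferase luminescence / Control set: DMSO negative control and −SF1 background wells / Replication: one test per compound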
ROCK2 blocker – inhibitors of human Rho kinase 2 | 60,000 tested, 0.35% active | O75116 | AID 604 | purified ROCK2, Kinase-Glo ATP depletion luminescence | inhibition, % at 6 µM;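 active = inhibition above the screen-wide mean inhibition plus 3 SD, cut at about 18% in these data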
Numbers stand for hits. In the library only some 3.4% were active in any assay of this set; here they are far more common.

For CCC(C)NC(=O)C1CCN(c2nc(C)cc(C)n2)CC1 (stereo not drawn) the results were JNK3 blocker inactive, RORA act inactive, PKA kinase inh inactive, MMP13 inh inactive, SF-1 act inactive and ROCK2 blocker inactive.
For COCCCNc1oc(-c2ccccc2OC)nc1C#N the results were JNK3 blocker inactive, RORA act inactive, PKA kinase inh inactive, MMP13 inh inactive, SF-1 act inactive and ROCK2 blocker inactive.
Screening CC(C)=CCCC(C)N(C=O)C(C)CCC=C(C)C (stereo not drawn) returned JNK3 blocker inactive, RORA act inactive, PKA kinase inh inactive, MMP13 inh inactive, SF-1 act inactive and ROCK2 blocker inactive.
Screening Cc1csc(NC(=O)Nc2cccc(Cl)c2)n1 returned JNK3 blocker inactive, RORA act 70, PKA kinase inh inactive, MMP13 inh inactive, SF-1 act 63 and ROCK2 blocker inactive.
For COc1ccc(-c2nc(C#N)c(NCCc3ccccc3)o2)cc1OC the results were JNK3 blocker inactive, RORA act 70, PKA kinase inh inactive, MMP13 inh inactive, SF-1 act 78 and ROCK2 blocker inactive.
CC(=O)c1cccc(NC(=O)NC2CCCCC2)c1 was read as JNK3 blocker inactive, RORA act inactive, PKA kinase inh inactive, MMP13 inh inactive, SF-1 act inactive and ROCK2 blocker inactive.
Screening O=C(CC1Nc2ccccc2NC1=O)c1ccccc1 (stereo not drawn) returned JNK3 blocker inactive, RORA act 56, PKA kinase inh inactive, MMP13 inh inactive, SF-1 act inactive and ROCK2 blocker inactive.
Screening O=C(c1cc(-c2ccc3c(c2)OCO3)on1)N1CCN(c2ccccc2)CC1 returned JNK3 blocker inactive, RORA act 70, PKA kinase inh inactive, MMP13 inh inactive, SF-1 act inactive and ROCK2 blocker inactive.
For COc1cccc(-c2nnc(Nc3nc4c(F)cccc4s3)o2)c1 the results were JNK3 blocker inactive, RORA act inactive, PKA kinase inh inactive, MMP13 inh inactive, SF-1 act 51 and ROCK2 blocker inactive.
`Cc1ccnc(NC(=O)CCC2CCCCC2)c1` gave JNK3 blocker inactive, RORA act inactive, PKA kinase inh inactive, MMP13 inh inactive, SF-1 act inactive and ROCK2 blocker inactive.
For O=C(Nc1ccc(NC(=O)C23CC4CC(CC(C4)C2)C3)cn1)c1ccco1 the results were JNK3 blocker inactive, RORA act inactive, PKA kinase inh inactive, MMP13 inh inactive, SF-1 act 90 and ROCK2 blocker inactive.
`Cc1cccc(S(=O)(=O)c2c(N)n(Cc3ccco3)c3nc4ccccc4nc23)c1` gave JNK3 blocker inactive, RORA act inactive, PKA kinase inh inactive, MMP13 inh inactive, SF-1 act inactive and ROCK2 blocker inactive.
Screening CCOC(=O)c1csc(NC(=O)c2ccccc2)n1 returned JNK3 blocker inactive, RORA act 79, PKA kinase inh inactive, MMP13 inh inactive, SF-1 act 63 and ROCK2 blocker inactive.
Screening CC(=O)NC1Sc2ccccc2N=C1c1ccccc1 (stereo not drawn) returned JNK3 blocker inactive, RORA act inactive, PKA kinase inh inactive, MMP13 inh inactive, SF-1 act 59 and ROCK2 blocker inactive.
Screening CC1CCN(C(=O)c2cc(-c3ccc(Cl)c(Cl)c3)on2)CC1 returned JNK3 blocker inactive, RORA act inactive, PKA kinase inh inactive, MMP13 inh inactive, SF-1 act inactive and ROCK2 blocker inactive.
`O=C(NCCc1ccccc1)c1cnc2sccn2c1=O` gave JNK3 blocker inactive, RORA act 84, PKA kinase inh inactive, MMP13 inh inactive, SF-1 act inactive and ROCK2 blocker inactive.
Screening Cc1cc2c(cc1C)NC(c1c(C)n(C)n(-c3ccccc3)c1=O)C1=C(CC(C)(C)CC1=O)N2 (stereo not drawn) returned RORA act inactive, PKA kinase inh inactive, MMP13 inh inactive and SF-1 act 62.
Screening Cc1cc(/C=N\O)c(C)n1-c1ccncc1 returned JNK3 blocker inactive, RORA act inactive, PKA kinase inh inactive, MMP13 inh inactive, SF-1 act inactive and ROCK2 blocker inactive.
`Cc1nc2c(cc(Oc3ccc(S(=O)(=O)N4CCOCC4)cn3)c3ccsc32)s1` gave JNK3 blocker inactive, RORA act inactive, PKA kinase inh inactive, MMP13 inh inactive, SF-1 act 53 and ROCK2 blocker inactive.
O=C(Nc1cccc(Cl)c1)Nc1nccs1 was read as JNK3 blocker inactive, RORA act 72, PKA kinase inh inactive, MMP13 inh inactive, SF-1 act inactive and ROCK2 blocker inactive.
O=C(Cc1ccccc1)Nc1ccc(NC(=O)c2ccco2)nc1 was read as JNK3 blocker inactive, RORA act inactive, PKA kinase inh inactive, MMP13 inh inactive, SF-1 act 59 and ROCK2 blocker inactive.
Screening C=CCSc1nc(C)c(CC(=O)OCC(C)C)c(=O)[nH]1 returned JNK3 blocker inactive, RORA act inactive, PKA kinase inh inactive, MMP13 inh inactive, SF-1 act inactive and ROCK2 blocker inactive.
For COc1cccc2cc(-c3nc(-c4cccs4)cs3)c(=O)oc12 the results were JNK3 blocker inactive, RORA act 55, PKA kinase inh inactive, MMP13 inh inactive, SF-1 act inactive and ROCK2 blocker inactive.
Screening CC(C)Oc1ccc(NC(=O)Oc2ccccc2)cc1 returned JNK3 blocker inactive, RORA act inactive, PKA kinase inh inactive, MMP13 inh inactive, SF-1 act 52 and ROCK2 blocker inactive.
For Cc1nc(/N=C\N(C)C)sc1C(=O)Nc1ccccc1 the results were JNK3 blocker inactive, RORA act 52, PKA kinase inh inactive, MMP13 inh inactive, SF-1 act inactive and ROCK2 blocker inactive.
Screening CCC(=O)N1CCc2cc(S(=O)(=O)CCC(=O)NCCC3=CCCCC3)ccc21 returned JNK3 blocker inactive, RORA act inactive, PKA kinase inh inactive, MMP13 inh inactive, SF-1 act inactive and ROCK2 blocker inactive.
For CCCCC(CC)CNC(=O)c1cccs1 (stereo not drawn) the results were JNK3 blocker inactive, RORA act inactive, PKA kinase inh inactive, MMP13 inh inactive, SF-1 act inactive and ROCK2 blocker inactive.
`O=C(C1CC(c2ccc(F)cc2)=NO1)N1CCc2ccccc2C1` (stereo not drawn) gave JNK3 blocker inactive, RORA act inactive, PKA kinase inh inactive, MMP13 inh inactive, SF-1 act inactive and ROCK2 blocker inactive.
CC1CN(C)C(C)CC1NCc1ccc2c(c1)OCO2 (stereo not drawn) was read as JNK3 blocker inactive, RORA act inactive, PKA kinase inh inactive, MMP13 inh inactive, SF-1 act inactive and ROCK2 blocker inactive.
For O=C(Nc1ccc(Cl)cc1C(=O)Nc1ccccn1)c1ccco1 the results were RORA act inactive, PKA kinase inh inactive, MMP13 inh inactive and SF-1 act inactive.
Screening CCOc1ccc(NC(=O)CN2C(=O)C3CCCN3C2=O)cc1 (stereo not drawn) returned JNK3 blocker 17, RORA act inactive, PKA kinase inh inactive, MMP13 inh inactive, SF-1 act inactive and ROCK2 blocker inactive.
Screening Cc1cc2c(ccc3[nH]onc32)n1 returned JNK3 blocker inactive, RORA act inactive, PKA kinase inh 29, MMP13 inh inactive, SF-1 act inactive and ROCK2 blocker 18.
